Among the data in ChEMBL document CHEMBL1124233, “Clofazimine analogues active against a clofazimine-resistant organism” (J Med Chem, 1988) are Concentration values, retold here.

Holding throughout (type): functional, organism-based
Experiment [1] has as its system Mycolicibacterium smegmatis. Description: 100% inhibition of growth of clofazimine resistant Mycobacterium smegmatis 607 strain in vitro. In outline: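 Strain: 20× step-up clofazimine-resistant mutant of M. smegmatis ATCC607. 10^5 viable cells inoculated into modified Kirchner's medium with 0.5% Tween 80. Drugs were added in DMSO (2% final in all tubes). Roller tubes were incubated at 37 °C for 72 h. Growth was read as optical transmission in a spectrophotometer.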

The test system of experiment [2] is Mycolicibacterium smegmatis. Description: Concentration for 100% inhibition of growth of dapsone sensitive Mycobacterium smegmatis 607 strain in vitro. In outline:
(§1)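 M. smegmatis ATCC607-derived strains (one of three used, including a dapsone-sensitive one) were grown in modified Kirchner's medium with 0.5% Tween 80, inoculated with 10^5 viable cells. Drugs were added in DMSO (2% final). Roller tubes were incubated at 37 °C for 72 h. Growth was read as spectrophotometric transmission.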

Experiment [3] relates to Mycolicibacterium smegmatis. Description: 100% inhibition of growth of rifampicin resistant Mycobacterium smegmatis 607 strain in vitro. In outline:
as §1

With `CC(C)CC/N=c1\cc2n(-c3ccccc3)c3ccc(Cl)cc3nc-2cc1Nc1ccccc1`, the figures for the Concentration in experiment [1], in experiment [2] and in experiment [3] were 100 µg/mL, 3 µg/mL and 3 µg/mL, respectively.

As to `NCCCCCC/N=c1\cc2n(-c3ccc(Cl)cc3)c3ccccc3nc-2cc1Nc1ccc(Cl)cc1`, the Concentration came to 2 µg/mL in experiment [1], 0.3 µg/mL in experiment [2] and 0.8 µg/mL in experiment [3].

For `Clc1ccc(Nc2cc3nc4ccccc4n(-c4ccc(Cl)cc4)c-3c/c2=N\CCN2CCOCC2)cc1`, the Concentration in experiment [1] was 20 µg/mL; in experiment [2] it was 1 µg/mL; in experiment [3] it was 1 µg/mL.

With `OCC/N=c1\cc2n(-c3ccccc3)c3ccc(Cl)cc3nc-2cc1Nc1ccccc1`, the Concentration in experiment [1] worked out at 100 µg/mL; in experiment [2] it was 2 µg/mL; in experiment [3], 4 µg/mL.

`Clc1ccc(Nc2cc3nc4ccccc4n(-c4ccc(Cl)cc4)c-3c/c2=N\CCN2CCCCC2)cc1`: the Concentration in experiment [1] was 10 µg/mL; in experiment [2], 0.4 µg/mL; in experiment [3] it was 0.5 µg/mL.

As for `c1ccc(Nc2cc3nc4ccccc4n(-c4ccccc4)c-3c/c2=N\CC2CCNCC2)cc1`, the results for the Concentration in experiment [1], in experiment [2] and in experiment [3] were 0.6 µg/mL, 0.3 µg/mL and 0.3 µg/mL, respectively.

For `c1ccc(Nc2cc3nc4ccccc4n(-c4ccccc4)c-3c/c2=N\CCN2CCCC2)cc1`, the Concentration is 2 µg/mL in experiment [1], 0.4 µg/mL in experiment [2] and 0.4 µg/mL in experiment [3].

As to `Clc1ccc2c(c1)nc1cc(Nc3ccccc3)/c(=N/CC3CCNCC3)cc-1n2-c1ccccc1`, the Concentration in experiment [1] was found to be 1 µg/mL; in experiment [2], 0.2 µg/mL; in experiment [3], 0.4 µg/mL.

On to `CCCC/N=c1\cc2n(-c3ccc(Cl)cc3)c3ccccc3nc-2cc1Nc1ccc(Cl)cc1`, for which the Concentration in experiment [1] came to 100 µg/mL; in experiment [2], 3 µg/mL; in experiment [3] it was 3 µg/mL.

Consider `CCNCCC/N=c1\cc2n(-c3ccc(Cl)cc3)c3ccccc3nc-2cc1Nc1ccc(Cl)cc1`, for which the Concentration stood at 1 µg/mL in experiment [1], 0.2 µg/mL in experiment [2] and 0.2 µg/mL in experiment [3].

As to `Clc1ccc(Nc2cc3nc4ccccc4n(-c4ccc(Cl)cc4)c-3c/c2=N\CCN2CCNCC2)cc1`, the Concentration in experiment [1] was determined as 0.8 µg/mL; in experiment [2], 0.2 µg/mL; in experiment [3], 0.2 µg/mL.

For the molecule `OCC/N=c1\cc2n(-c3ccccc3)c3ccccc3nc-2cc1Nc1ccccc1`, the Concentration came out at 20 µg/mL in experiment [1], 3 µg/mL in experiment [2] and 5 µg/mL in experiment [3].

Consider `CC(C)C/N=c1\cc2n(-c3ccccc3)c3ccc(Cl)cc3nc-2cc1Nc1ccccc1`, for which the Concentration in experiment [1] came out at 100 µg/mL; in experiment [2], 2 µg/mL; in experiment [3], 3 µg/mL.

For the molecule `Clc1ccc2c(c1)nc1cc(Nc3ccccc3)/c(=N/C3CCCCC3)cc-1n2-c1ccccc1`, the Concentration came out at 20 µg/mL in experiment [1], 3 µg/mL in experiment [2] and 0.6 µg/mL in experiment [3].

On to `OCCN(CCO)CCC/N=c1\cc2n(-c3ccc(Cl)cc3)c3ccccc3nc-2cc1Nc1ccc(Cl)cc1`, for which the values for the Concentration in experiment [1], in experiment [2] and in experiment [3] were 3 µg/mL, 0.6 µg/mL and 1 µg/mL, respectively.

As for `CCCCN(CCCC)CCC/N=c1\cc2n(-c3ccc(Cl)cc3)c3ccccc3nc-2cc1Nc1ccc(Cl)cc1`, the results for the Concentration in experiment [1], in experiment [2] and in experiment [3] were 12 µg/mL, 0.4 µg/mL and 0.8 µg/mL, respectively.

Turning to `CCN(CC)CC/N=c1\cc2n(-c3ccc(C)cc3)c3ccccc3nc-2cc1Nc1ccc(C)cc1`, the Concentration is 3 µg/mL in experiment [1], 0.5 µg/mL in experiment [2] and 0.5 µg/mL in experiment [3].

Regarding `c1ccc(Nc2cc3nc4ccccc4n(-c4ccccc4)c-3c/c2=N\CCN2CCCCC2)cc1`, the Concentration in experiment [1] was found to be 2 µg/mL; in experiment [2], 0.4 µg/mL; in experiment [3], 0.4 µg/mL.

As for `c1ccc(Nc2cc3nc4ccccc4n(-c4ccccc4)c-3c/c2=N\C2CCCCCC2)cc1`, the Concentration in experiment [1] is 20 µg/mL; in experiment [2], 2 µg/mL; in experiment [3] it was 2 µg/mL.

Regarding `N=c1cc2n(-c3ccccc3)c3ccccc3nc-2cc1Nc1ccccc1`, the figures for the Concentration in experiment [1], in experiment [2] and in experiment [3] were 12 µg/mL, 3 µg/mL and 8 µg/mL, respectively.

In the case of `CCCC/N=c1\cc2n(-c3ccccc3)c3ccccc3nc-2cc1Nc1ccccc1`, the Concentration was 20 µg/mL in experiment [1], 3 µg/mL in experiment [2] and 3 µg/mL in experiment [3].

Consider `Clc1ccc(Nc2cc3nc4ccccc4n(-c4ccc(Cl)cc4)c-3c/c2=N\CC2CCCCC2)cc1`, for which the figures for the Concentration in experiment [1], in experiment [2] and in experiment [3] were 100 µg/mL, 3 µg/mL and 3 µg/mL, respectively.

For the molecule `CC1CCC(/N=c2\cc3n(-c4ccccc4)c4ccccc4nc-3cc2Nc2ccccc2)CC1` (stereo not given), the Concentration in experiment [1] was determined as 100 µg/mL; in experiment [2], 6 µg/mL; in experiment [3], 8 µg/mL.

As to `OCCC/N=c1\cc2n(-c3ccc(Cl)cc3)c3ccccc3nc-2cc1Nc1ccc(Cl)cc1`, the values for the Concentration in experiment [1], in experiment [2] and in experiment [3] were 10 µg/mL, 2 µg/mL and 2 µg/mL, respectively.

Consider `OCCNCC/N=c1\cc2n(-c3ccc(Cl)cc3)c3ccccc3nc-2cc1Nc1ccc(Cl)cc1`, for which the Concentration was found to be 20 µg/mL in experiment [1], 8 µg/mL in experiment [2] and 8 µg/mL in experiment [3].

Consider `CC(C)/N=c1\cc2n(-c3ccc(Cl)cc3)c3ccccc3nc-2cc1Nc1ccc(Cl)cc1`, for which the Concentration in experiment [1] stood at 30 µg/mL; in experiment [2] it was 1.5 µg/mL; in experiment [3] it was 0.5 µg/mL.

Take `OCC/N=c1\cc2n(-c3ccc(Cl)cc3)c3ccccc3nc-2cc1Nc1ccc(Cl)cc1`: the Concentration in experiment [1] is 20 µg/mL; in experiment [2], 2 µg/mL; in experiment [3], 2 µg/mL.

As to `Clc1ccc(Nc2cc3nc4ccccc4n(-c4ccc(Cl)cc4)c-3c/c2=N\C2CCCCCC2)cc1`, the Concentration in experiment [1] came to 50 µg/mL; in experiment [2], 2 µg/mL; in experiment [3], 3 µg/mL.

Consider `CCN(CC)CC/N=c1\cc2n(-c3ccc(Cl)cc3)c3ccccc3nc-2cc1Nc1ccc(Cl)cc1`, for which the Concentration in experiment [1] is 12 µg/mL; in experiment [2], 0.6 µg/mL; in experiment [3] it was 0.6 µg/mL.

For `c1ccc(Nc2cc3nc4ccccc4n(-c4ccccc4)c-3c/c2=N\CCN2CCNCC2)cc1`, the Concentration came to 1 µg/mL in experiment [1], 0.4 µg/mL in experiment [2] and 0.4 µg/mL in experiment [3].

Regarding `CC1CCC(/N=c2\cc3n(-c4ccc(Cl)cc4)c4ccccc4nc-3cc2Nc2ccc(Cl)cc2)CC1` (stereo not given), the results for the Concentration in experiment [1], in experiment [2] and in experiment [3] were 25 µg/mL, 7.5 µg/mL and 7.5 µg/mL, respectively.

For the molecule `CCN(CC)CCC/N=c1\cc2n(-c3ccc(Cl)cc3)c3ccccc3nc-2cc1Nc1ccc(Cl)cc1`, the Concentration in experiment [1] was found to be 1 µg/mL; in experiment [2] it was 0.2 µg/mL; in experiment [3], 0.2 µg/mL.

Take `Clc1ccc(Nc2cc3nc4ccccc4n(-c4ccc(Cl)cc4)c-3c/c2=N\CCCN2CCCC2)cc1`: the Concentration in experiment [1] was 0.8 µg/mL; in experiment [2], 0.3 µg/mL; in experiment [3] it was 0.3 µg/mL.

Regarding `Clc1ccc(Nc2cc3nc4ccccc4n(-c4ccc(Cl)cc4)c-3c/c2=N\CCCNC2CCCCC2)cc1`, the Concentration in experiment [1] was 1 µg/mL; in experiment [2], 0.2 µg/mL; in experiment [3], 0.2 µg/mL.

For the molecule `CC1(C)CC(/N=c2\cc3n(-c4ccc(Cl)cc4)c4ccccc4nc-3cc2Nc2ccc(Cl)cc2)CC(C)(C)N1`, the Concentration was determined as 2 µg/mL in experiment [1], 0.2 µg/mL in experiment [2] and 0.5 µg/mL in experiment [3].

For the molecule `C/N=c1\cc2n(-c3ccc(Cl)cc3)c3ccccc3nc-2cc1Nc1ccc(Cl)cc1`, the Concentration is 100 µg/mL in experiment [1], 2 µg/mL in experiment [2] and 2 µg/mL in experiment [3].

For the molecule `Clc1ccc2c(c1)nc1cc(Nc3ccccc3)/c(=N/CCN3CCOCC3)cc-1n2-c1ccccc1`, the Concentration was found to be 50 µg/mL in experiment [1], 1 µg/mL in experiment [2] and 1.5 µg/mL in experiment [3].

For the molecule `NCCCC/N=c1\cc2n(-c3ccc(Cl)cc3)c3ccccc3nc-2cc1Nc1ccc(Cl)cc1`, the Concentration in experiment [1] was 0.5 µg/mL; in experiment [2] it was 0.2 µg/mL; in experiment [3], 0.3 µg/mL.

For the molecule `CCCC/N=c1\cc2n(-c3ccccc3)c3ccc(Cl)cc3nc-2cc1Nc1ccccc1`, the values for the Concentration in experiment [1], in experiment [2] and in experiment [3] were 100 µg/mL, 2 µg/mL and 3 µg/mL, respectively.

For `Cc1ccc(Nc2cc3nc4ccccc4n(-c4ccc(C)cc4)c-3c/c2=N\CCO)cc1`, the Concentration in experiment [1] was determined as 12 µg/mL; in experiment [2], 4 µg/mL; in experiment [3], 8 µg/mL.

For `CCOc1ccc(Nc2cc3nc4ccccc4n(-c4ccc(OCC)cc4)c-3c/c2=N\CCN(CC)CC)cc1`, the Concentration in experiment [1] was found to be 5 µg/mL; in experiment [2], 1 µg/mL; in experiment [3] it was 1 µg/mL.

Turning to `Cc1ccc(Nc2cc3nc4ccccc4n(-c4ccc(C)cc4)c-3c/c2=N\CC2CCNCC2)cc1`, the Concentration in experiment [1] was found to be 0.4 µg/mL; in experiment [2] it was 0.2 µg/mL; in experiment [3] it was 0.3 µg/mL.

Consider `Cc1ccc(Nc2cc3nc4ccccc4n(-c4ccc(C)cc4)c-3c/c2=N\C2CCCCC2)cc1`, for which the results for the Concentration in experiment [1], in experiment [2] and in experiment [3] were 100 µg/mL, 8 µg/mL and 8 µg/mL, respectively.

Take `CC(C/N=c1\cc2n(-c3ccc(Cl)cc3)c3ccccc3nc-2cc1Nc1ccc(Cl)cc1)N(C)C` (stereo not given): the Concentration worked out at 16 µg/mL in experiment [1], 1.2 µg/mL in experiment [2] and 6 µg/mL in experiment [3].

On to `CCCNCCC/N=c1\cc2n(-c3ccc(Cl)cc3)c3ccccc3nc-2cc1Nc1ccc(Cl)cc1`, for which the Concentration in experiment [1] came out at 2 µg/mL; in experiment [2], 0.2 µg/mL; in experiment [3], 0.2 µg/mL.
